Experimental data from ChEMBL document CHEMBL1150302, “Aminoacyl-tRNA synthetase inhibitors as potent and synergistic immunosuppressants” (J Med Chem, 2008).
Calls of active or inactive are those of the source. The rule behind the calls is not given here.

What was measured:
PBMC [1] = assay: Immunosuppressive activity against human PBMC assessed as inhibition of allogenic mixed lymphocyte reaction; assay type: functional, cell-based
Outline: (§1)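 Responder cells taken from the Ficoll-plasma interface, washed three times (0.12 × 10⁶), cocultured for 6 days with mitomycin C-treated RPMI 1788 stimulator cells (0.045 × 10⁶) and compound in RPMI 1640 with 10% fetal calf serum. Pulsed after five days with 1 µCi methyl-³H thymidine, harvested 18 h later and counted. cpm converted to % inhibition versus compound-free MLR.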

PBMC [2] = assay: Immunosuppressive activity against human PBMC assessed as inhibition of allogenic mixed lymphocyte reaction upto 10 uM; assay type: functional, cell-based; outline: as §1
PBMC [3] = assay: Immunosuppressive activity against human PBMC assessed as inhibition of allogenic mixed lymphocyte reaction at 0.5 uM; assay type: functional; outline: as §1
PBMC [4] = assay: Immunosuppressive activity against human PBMC assessed as inhibition of allogenic mixed lymphocyte reaction at 0.1 uM; assay type: functional; outline: as §1
PBMC [5] = assay: Immunosuppressive activity against human PBMC assessed as inhibition of allogenic mixed lymphocyte reaction at 1.0 uM; assay type: functional; outline: as §1
PBMC [6] = assay: Immunosuppressive activity against human PBMC assessed as inhibition of allogenic mixed lymphocyte reaction at 0.0004 uM; assay type: functional; outline: as §1
PBMC [7] = assay: Immunosuppressive activity against human PBMC assessed as inhibition of allogenic mixed lymphocyte reaction at 0.0008 uM; assay type: functional; outline: as §1
PBMC [8] = assay: Immunosuppressive activity against human PBMC assessed as inhibition of allogenic mixed lymphocyte reaction at 0.06 uM; assay type: functional; outline: as §1
PBMC [9] = assay: Immunosuppressive activity against human PBMC assessed as inhibition of allogenic mixed lymphocyte reaction at 0.01 uM; assay type: functional; outline: as §1
PBMC [10] = assay: Immunosuppressive activity against human PBMC assessed as inhibition of allogenic mixed lymphocyte reaction at 0.08 uM; assay type: functional; outline: as §1

In the case of Nc1ncnc2c1ncn2[C@@H]1CO[C@H](COS(=O)(=O)NC(=O)[C@@H]2CCCN2)[C@@H](O)C1, the IC50 (PBMC [1]) is reported as 2800 nM.

Nc1ncnc2c1ncn2[C@@H]1CO[C@H](COS(=O)(=O)NC(=O)[C@@H](N)Cc2c[nH]cn2)[C@@H](O)C1 gave an IC50 (PBMC [1]) of 6700 nM.

Work on CSCC[C@H](N)C(=O)NS(=O)(=O)OC[C@H]1OC[C@@H](n2cnc3c(N)ncnc32)[C@H](O)[C@@H]1O yielded an IC50 (PBMC [1]) of 5200 nM.

For C/C(=C\C(=O)OCCCCCCCCC(=O)O)C[C@@H]1OC[C@H](C[C@@H]2O[C@H]2[C@@H](C)[C@H](C)O)[C@@H](O)[C@H]1O, the Activity (PBMC [2]) was “inactive”.

Molecule Nc1ncnc2c1ncn2[C@@H]1CO[C@H](COS(=O)(=O)NC(=O)[C@@H]2CCCN2)[C@@H](O)[C@H]1O has an IC50 (PBMC [1]) of 750 nM.

CC[C@H](N)C(=O)NS(=O)(=O)OC[C@H]1O[C@@H](n2cnc3c(N)ncnc32)[C@H](O)[C@@H]1O gave an IC50 (PBMC [1]) of 5500 nM.

CSCC[C@H](N)C(=O)NS(=O)(=O)OC[C@H]1O[C@@H](n2cnc3c(N)ncnc32)[C@H](O)[C@@H]1O gave an inhibition at 0.5 µM (PBMC [3]) of 28.4% and an IC50 (PBMC [1]) of 500 nM.

Molecule C[C@H](N)C(=O)NS(=O)(=O)OC[C@H]1O[C@@H](n2cnc3c(N)ncnc32)[C@H](O)[C@@H]1O [ALASA] has an inhibition at 0.5 µM (PBMC [3]) of 4.9%, an IC50 (PBMC [1]) of 1700 nM and an inhibition at 0.1 µM (PBMC [4]) of 6.5%.

Work on CSCC[C@H](N)C(=O)NS(=O)(=O)OC[C@H]1OC[C@@H](n2cnc3c(N)ncnc32)C[C@@H]1O yielded an IC50 (PBMC [1]) of 5500 nM.

NCCCC[C@H](N)C(=O)NS(=O)(=O)OC[C@H]1O[C@@H](n2cnc3c(N)ncnc32)[C@H](O)[C@@H]1O was tested, and the inhibition at 1 µM (PBMC [5]) was 67% and the IC50 (PBMC [1]) was 1000 nM.

Nc1ncnc2c1ncn2[C@@H]1O[C@H](COS(=O)(=O)NC(=O)[C@@H]2CSCN2)[C@@H](O)[C@H]1O showed an IC50 (PBMC [1]) of 550 nM.

Work on N=C(N)NCCC[C@H](N)C(=O)NS(=O)(=O)OC[C@H]1OC[C@@H](n2cnc3c(N)ncnc32)C[C@@H]1O yielded an IC50 (PBMC [1]) of 600 nM.

NC(=O)CC[C@H](N)C(=O)NS(=O)(=O)OC[C@H]1O[C@@H](n2cnc3c(N)ncnc32)[C@H](O)[C@@H]1O gave an IC50 (PBMC [1]) of 800 nM.

For Nc1ncnc2c1ncn2[C@@H]1O[C@H](COS(=O)(=O)NC(=O)[C@@H](N)Cc2cnc[nH]2)[C@@H](O)[C@H]1O, the IC50 (PBMC [1]) was 1000 nM and the inhibition at 0.1 µM (PBMC [4]) was 12.4%.

Molecule CC(C)C[C@H](N)C(=O)NS(=O)(=O)OC[C@H]1OC[C@@H](n2cnc3c(N)ncnc32)[C@H](O)[C@@H]1O has an IC50 (PBMC [1]) of 1000 nM.

With Nc1ncnc2c1ncn2[C@@H]1O[C@H](COS(=O)(=O)NC(=O)[C@H](Cc2ccccc2)NCc2ccccc2)[C@@H](O)[C@H]1O the IC50 (PBMC [1]) was 200 nM and the inhibition at 0.1 µM (PBMC [4]) was 31.1%.

For NCC(=O)NS(=O)(=O)OC[C@H]1O[C@@H](n2cnc3c(N)ncnc32)[C@H](O)[C@@H]1O, the IC50 (PBMC [1]) was 800 nM.

Work on N=C(N)NCCC[C@H](N)C(=O)NS(=O)(=O)OC[C@H]1OC[C@@H](n2cnc3c(N)ncnc32)[C@H](O)[C@@H]1O yielded an IC50 (PBMC [1]) of 600 nM.

Nc1ncnc2c1ncn2[C@@H]1O[C@H](COS(=O)(=O)NC(=O)[C@@H](N)Cc2ccc(O)cc2)[C@@H](O)[C@H]1O gave an IC50 (PBMC [1]) of 5600 nM.

C[C@H](N)C(=O)NS(=O)(=O)OC[C@H]1OC[C@@H](n2cnc3c(N)ncnc32)[C@H](O)[C@@H]1O was tested, and the inhibition at 0.5 µM (PBMC [3]) was 68% and the IC50 (PBMC [1]) was 300 nM.

Nc1ncnc2c1ncn2[C@@H]1O[C@H](COS(=O)(=O)NC(=O)[C@@H](N)Cc2ccccc2)[C@@H](O)[C@H]1O [PHESA] gave an inhibition at 0.5 µM (PBMC [3]) of 53.4%, an IC50 (PBMC [1]) of 1000 nM and an inhibition at 0.1 µM (PBMC [4]) of 10.7%.

Molecule CC(C)C[C@H](N)C(=O)NS(=O)(=O)OC[C@H]1O[C@@H](n2cnc3c(N)ncnc32)[C@H](F)[C@@H]1O has an IC50 (PBMC [1]) of 450 nM.

C=C(C)CC(N)C(=O)NS(=O)(=O)OC[C@H]1O[C@@H](n2cnc3c(N)ncnc32)[C@H](O)[C@@H]1O (mixture of isomers) showed an IC50 (PBMC [1]) of 550 nM.

C[C@@H](O)[C@H](N)C(=O)NS(=O)(=O)OC[C@H]1O[C@@H](n2cnc3c(N)ncnc32)[C@H](O)[C@@H]1O showed an IC50 (PBMC [1]) of 5200 nM.

In the case of C[C@H](N)C(=O)NS(=O)(=O)OC[C@H]1O[C@@H](n2cnc3c(N)ncnc32)[C@H](F)[C@@H]1O, the IC50 (PBMC [1]) is reported as 400 nM.

With CCC[C@H](N)C(=O)NS(=O)(=O)OC[C@H]1O[C@@H](n2cnc3c(N)ncnc32)[C@H](O)[C@@H]1O the IC50 (PBMC [1]) was 4700 nM.

In the case of Nc1ncnc2c1ncn2[C@@H]1O[C@H](COS(=O)(=O)NC(=O)[C@@H](N)Cc2c[nH]c3ccccc23)[C@@H](O)[C@H]1O, the inhibition at 0.5 µM (PBMC [3]) is reported as 27.6%, the IC50 (PBMC [1]) is reported as 500 nM and the inhibition at 0.1 µM (PBMC [4]) is reported as 2.3%.

Nc1ncnc2c1ncn2[C@@H]1O[C@H](COS(=O)(=O)NC(=O)[C@@H](N)CS)[C@@H](O)[C@H]1O was tested, and the IC50 (PBMC [1]) was 400 nM.

For Nc1ncnc2c1ncn2[C@@H]1O[C@H](COS(=O)(=O)NC(=O)[C@@H]2CCCN2)[C@@H](O)[C@H]1F, the IC50 (PBMC [1]) was 300 nM.

Molecule Nc1ncnc2c1ncn2[C@@H]1O[C@H](COS(=O)(=O)NC(=O)[C@@H]2CCN2)[C@@H](O)[C@H]1O has an IC50 (PBMC [1]) of 600 nM.

Work on N=C(N)NCCC[C@H](N)C(=O)NS(=O)(=O)OC[C@H]1O[C@@H](n2cnc3c(N)ncnc32)[C@H](O)[C@@H]1O yielded an IC50 (PBMC [1]) of 1000 nM.

Nc1ncnc2c1ncn2[C@@H]1O[C@H](COS(=O)(=O)NC(=O)[C@@H](N)CC(=O)O)[C@@H](O)[C@H]1O was tested, and the IC50 (PBMC [1]) was 2400 nM.

Molecule CC[C@H](C)[C@H](N)C(=O)NS(=O)(=O)OC[C@H]1O[C@@H](n2cnc3c(N)ncnc32)[C@H](O)[C@@H]1O has an IC50 (PBMC [1]) of 5600 nM.

Nc1ncnc2c1ncn2[C@@H]1O[C@H](COS(=O)(=O)NC(=O)[C@@H](N)CO)[C@@H](O)[C@H]1O gave an IC50 (PBMC [1]) of 4800 nM.

CC(C)C[C@H](N)C(=O)NS(=O)(=O)OC[C@H]1OC[C@@H](n2cnc3c(N)ncnc32)C[C@@H]1O showed an IC50 (PBMC [1]) of 6800 nM.

Work on CSCC[C@H](N)C(=O)NS(=O)(=O)OC[C@H]1O[C@@H](n2cnc3c(N)ncnc32)[C@H](F)[C@@H]1O yielded an IC50 (PBMC [1]) of 400 nM.

With Nc1ncnc2c1ncn2[C@@H]1CO[C@H](COS(=O)(=O)NC(=O)[C@H](Cc2ccccc2)NCc2ccccc2)[C@@H](O)[C@H]1O the IC50 (PBMC [1]) was 80 nM.

Work on CC(C)[C@H](N)C(=O)NS(=O)(=O)OC[C@H]1O[C@@H](n2cnc3c(N)ncnc32)[C@H](O)[C@@H]1O yielded an IC50 (PBMC [1]) of 5600 nM.

Molecule Nc1ncnc2c1ncn2[C@@H]1O[C@H](COS(=O)(=O)NC(=O)[C@@H](N)Cc2c[nH]cn2)[C@@H](O)[C@H]1F has an IC50 (PBMC [1]) of 450 nM.

C[C@H](N)C(=O)NS(=O)(=O)OC[C@H]1OC[C@@H](n2cnc3c(N)ncnc32)C[C@@H]1O showed an IC50 (PBMC [1]) of 5500 nM.

Molecule CO[C@H]1C[C@@H]2CC[C@@H](C)[C@@](O)(O2)C(=O)C(=O)N2CCCC[C@H]2C(=O)O[C@H]([C@H](C)C[C@@H]2CC[C@@H](O)[C@H](OC)C2)CC(=O)[C@H](C)/C=C(\C)[C@@H](O)[C@@H](OC)C(=O)[C@H](C)C[C@H](C)/C=C/C=C/C=C/1C [SIROLIMUS] has an inhibition at 0.0004 µM (PBMC [6]) of 13.1% and an inhibition at 0.0008 µM (PBMC [7]) of 32.5%.

With Nc1ncnc2c1ncn2[C@@H]1O[C@H](COS(=O)(=O)NC(=O)[C@@H](N)CCC(=O)O)[C@@H](O)[C@H]1O the IC50 (PBMC [1]) was 4900 nM.

In the case of CC(C)C[C@H](N)C(=O)NS(=O)(=O)OC[C@H]1O[C@@H](n2cnc3c(N)ncnc32)[C@H](O)[C@@H]1O [LEUSA], the inhibition at 0.5 µM (PBMC [3]) is reported as 16.3%, the IC50 (PBMC [1]) is reported as 1100 nM and the inhibition at 0.1 µM (PBMC [4]) is reported as 16%.

Molecule NC(=O)C[C@H](N)C(=O)NS(=O)(=O)OC[C@H]1O[C@@H](n2cnc3c(N)ncnc32)[C@H](O)[C@@H]1O has an IC50 (PBMC [1]) of 300 nM.

Work on Nc1ncnc2c1ncn2[C@@H]1CO[C@H](COS(=O)(=O)NC(=O)[C@@H](N)Cc2c[nH]cn2)[C@@H](O)[C@H]1O yielded an IC50 (PBMC [1]) of 1200 nM.

Molecule Nc1ncnc2c1ncn2[C@@H]1O[C@H](COS(=O)(=O)NC(=O)[C@@H]2CCCN2)[C@@H](O)[C@H]1O has an inhibition at 0.5 µM (PBMC [3]) of 18.6%, an IC50 (PBMC [1]) of 700 nM and an inhibition at 0.1 µM (PBMC [4]) of -2.7%.

With C/C=C/C[C@@H](C)[C@@H](O)[C@H]1C(=O)N[C@@H](CC)C(=O)N(C)CC(=O)N(C)[C@@H](CC(C)C)C(=O)N[C@@H](C(C)C)C(=O)N(C)[C@@H](CC(C)C)C(=O)N[C@@H](C)C(=O)N[C@H](C)C(=O)N(C)[C@@H](CC(C)C)C(=O)N(C)[C@@H](CC(C)C)C(=O)N(C)[C@@H](C(C)C)C(=O)N1C [CYCLOSPORINE] the inhibition at 0.06 µM (PBMC [8]) was 65.7%, the inhibition at 0.01 µM (PBMC [9]) was 32% and the inhibition at 0.08 µM (PBMC [10]) was 75.2%.
